Measurements: ChEMBL document CHEMBL5252669, “Semisynthetic blasticidin S ester derivatives show enhanced antibiotic activity” (RSC Med Chem, 2023)
In brackets after ≈: the same amount, converted by molar mass. Activity calls are given as the source filed them. The rule behind the calls is not given here.

Tests used:
Enterococcus faecalis [1] = assay: Antibacterial activity against Enterococcus faecalis ATCC 29212 incubated for 20 hrs by broth microdilution method; conditions: ATCC 29212, 20 h
[2] = Selectivity index, ratio of CC50 for human MRC5 cells to IC50 for MexAB-OprM deleted Pseudomonas aeruginosa; assay type: toxicity; conditions: read-out: Ratio CC50/IC50
Staphylococcus aureus [3] = assay: Antibacterial activity against methicillin resistant Staphylococcus aureus ATCC 43300 incubated for 16 hrs by broth microdilution method; assay type: functional, organism-based; conditions: for IC50: ATCC 43300, 16 h; for MIC: ATCC 43300, time 16 hrs
Outline: (§1)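 Cation-adjusted Mueller-Hinton broth microdilution. Overnight cultures from single colonies were diluted to OD600 0.004. Final compound range was 256–2 μg mL−1 in 1:1 methanol/water vehicle, with doxycycline and vehicle controls. Plates were incubated 16 h at 37 °C. OD600 was normalized to controls, and MIC was the lowest concentration inhibiting >90% growth. Two biological replicates in duplicate; reported as a range.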

Enterococcus faecalis [4] = assay: Antibacterial activity against Enterococcus faecalis ATCC 29212 assessed as zone of inhibition incubated for 18 hrs by spot on lawn assay; assay type: functional, organism-based
Outline: (§2)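 Overnight LB cultures diluted to OD600 0.01 in 0.7% LB top agar, overlaid on 1.5% LB agar; 5 mg mL−1 aqueous compound spotted at 35, 25, 10 and 5 μg with 1:1 water/methanol vehicle spot; 37 °C, 18 h; inhibition zone diameter measured by ruler.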

Staphylococcus aureus [5] = assay: Antibacterial activity against NorA deleted Staphylococcus aureus incubated for 16 hrs by broth microdilution method; assay type: functional, organism-based; conditions: for IC50: 16 h; for MIC: time 16 hrs
Outline: as §1

Enterococcus [6] = assay: Antibacterial activity against vancomycin-resistant Enterococcus assessed as zone of inhibition incubated for 18 hrs by spot on lawn assay; assay type: functional, organism-based
Outline: (§3)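 Spot-on-lawn assay. Plates of 1.5% agar in LB were overlaid with 0.7% LB agar seeded with overnight culture at 0.01 OD600. Aqueous 5 mg mL−1 solutions were spotted at 35, 25, 10 and 5 μg, with a 1:1 water/methanol vehicle spot. After 18 h at 37 °C, inhibition zone diameters were measured with a ruler.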

[7] = Selectivity index, ratio of CC50 for human MRC5 cells to IC50 for vancomycin-resistant Enterococcus; assay type: toxicity; conditions: read-out: Ratio CC50/IC50
Candida albicans [8] = assay: Antifungal activity against Candida albicans assessed as zone of inhibition incubated for 18 hrs by spot on lawn assay; assay type: functional, organism-based
Outline: as §2

[9] = Selectivity index, ratio of CC50 for human MRC5 cells to IC50 for methicillin resistant Staphylococcus aureus; assay type: toxicity; conditions: read-out: Ratio CC50/IC50
[10] = Selectivity index, ratio of CC50 for human MRC5 cells to IC50 for Klebsiella pneumoniae ATCC 29665; assay type: toxicity; conditions: read-out: Ratio CC50/IC50
Staphylococcus aureus [11] = assay: Antibacterial activity against methicillin resistant Staphylococcus aureus assessed as zone of inhibition incubated for 18 hrs by spot on lawn assay; assay type: functional, organism-based
Outline: as §3

Candida albicans [12] = assay: Antifungal activity against Candida albicans incubated for 16 hrs by broth microdilution method; assay type: functional
[13] = Cytotoxicity against human MRC5 cells incubated for 24 hrs by MTS assay; assay type: toxicity, cell-based
Outline: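 MRC-5 lung fibroblasts seeded 5000 per well; medium replaced with compound 16–192 μg mL−1 or matching 1:1 methanol:water vehicle; 24 h, then MTS 3–4 h; absorbance 490 nm; viability relative to untreated cells, normalized to vehicle; CC50 from two independent assays in duplicate, mean ± SD.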

Klebsiella pneumoniae = assay: Antibacterial activity against Klebsiella pneumoniae ATCC 29665 incubated for 16 hrs by broth microdilution method; assay type: functional, organism-based; conditions: for IC50: ATCC 29665, 16 h; for MIC: ATCC 29665, time 16 hrs
Pseudomonas aeruginosa = assay: Antibacterial activity against MexAB-OprM deleted Pseudomonas aeruginosa incubated for 16 hrs by broth microdilution method; assay type: functional, organism-based; conditions: for IC50: 16 h; for MIC: time 16 hrs
Staphylococcus aureus [14] = assay: Antibacterial activity against Staphylococcus aureus assessed as zone of inhibition incubated for 18 hrs by spot on lawn assay; assay type: functional, organism-based
Outline: as §2

Enterococcus [15] = assay: Antibacterial activity against vancomycin-resistant Enterococcus incubated for 20 hrs by broth microdilution method
Saccharomyces cerevisiae = assay: Antifungal activity against Saccharomyces cerevisiae incubated for 16 hrs by broth microdilution method; assay type: functional
[16] = Selectivity index, ratio of CC50 for human MRC5 cells to IC50 for NorA deleted Staphylococcus aureus; assay type: toxicity; conditions: read-out: Ratio CC50/IC50
Acinetobacter baumannii = assay: Antibacterial activity against Acinetobacter baumannii ATCC 17978 incubated for 16 hrs by broth microdilution method; assay type: functional, organism-based; conditions: for IC50: ATCC 17978, 16 h; for MIC: ATCC 17978, time 16 hrs
[17] = Selectivity index, ratio of CC50 for human MRC5 cells to IC50 for Staphylococcus aureus; assay type: toxicity; conditions: read-out: Ratio CC50/IC50
Staphylococcus aureus [18] = assay: Antibacterial activity against NorA deleted Staphylococcus aureus assessed as zone of inhibition incubated for 18 hrs by spot on lawn assay; assay type: functional, organism-based
Outline: as §2

[19] = Selectivity index, ratio of CC50 for human MRC5 cells to IC50 for Acinetobacter baumannii ATCC 17978; assay type: toxicity; conditions: read-out: Ratio CC50/IC50
[20] = Selectivity index, ratio of CC50 for human MRC5 cells to IC50 for Enterococcus faecalis ATCC 29212; assay type: toxicity; conditions: read-out: Ratio CC50/IC50
Staphylococcus aureus [21] = assay: Antibacterial activity against wild type Staphylococcus aureus 8810 incubated for 16 hrs by broth microdilution method; assay type: functional, organism-based; conditions: for IC50: Staphylococcus aureus, 8810, 16 h; for MIC: Staphylococcus aureus, 8810, time 16 hrs
Outline: as §1

Row | SMILES | IC50 (Enterococcus faecalis [1]) [µg/mL] | MIC (Enterococcus faecalis [1]) [µg/mL] | selectivity ratio [2] | IC50 (Staphylococcus aureus [3]) [µg/mL] | MIC (Staphylococcus aureus [3]) [µg/mL] | IC50 (Staphylococcus aureus [5]) [µg/mL] | MIC (Staphylococcus aureus [5]) [µg/mL] | selectivity ratio [7] | selectivity ratio [9] | selectivity ratio [10] | MIC (Candida albicans [12]) [µg/mL] | CC50 at 24 h [13] [µg/mL] | IC50 (Klebsiella pneumoniae) [µg/mL] | MIC (Klebsiella pneumoniae) [µg/mL] | IC50 (Pseudomonas aeruginosa) [µg/mL] | MIC (Pseudomonas aeruginosa) [µg/mL] | IC50 (Enterococcus [15]) [µg/mL] | MIC (Enterococcus [15]) [µg/mL] | MIC (Saccharomyces cerevisiae) [µg/mL] | selectivity ratio [16] | also measured
1 | CCCCOC(=O)[C@H]1O[C@@H](n2ccc(N)nc2=O)C=C[C@@H]1NC(=O)C[C@@H](N)CCN(C)C(=N)N | 16.1 (≈ 33.6 µM) | 32 (≈ 66.9 µM) | 0.3 | 28.1 (≈ 58.7 µM) | 64 (≈ 134 µM) | 34.6 (≈ 72.3 µM) | 64 (≈ 134 µM) | 0.2 | 0.7 | 0.3 | > 256 | 21.2 (≈ 44.3 µM) | 82.1 (≈ 172 µM) | > 128 | 79.8 (≈ 167 µM) | > 128 | 130 (≈ 272 µM) | 256 (≈ 535 µM) | 64 (≈ 134 µM) | 0.6 | Activity (Enterococcus faecalis [4]): Active; Activity (Enterococcus [6]): Active; Activity (Candida albicans [8]): inactive; Activity (Staphylococcus aureus [11]): Active; Activity (Staphylococcus aureus [14]): Active; IC50 (Acinetobacter baumannii): 61.5 µg/mL (≈ 129 µM); MIC (Acinetobacter baumannii): > 128 µg/mL; selectivity ratio [17]: 0.9; Activity (Staphylococcus aureus [18]): Active; selectivity ratio [19]: 0.3; selectivity ratio [20]: 1.3; IC50 (Staphylococcus aureus [21]): 23.9 µg/mL (≈ 49.9 µM); MIC (Staphylococcus aureus [21]): 64 µg/mL (≈ 134 µM)
2 | CN(CC[C@H](N)CC(=O)N[C@H]1C=C[C@H](n2ccc(N)nc2=O)O[C@@H]1C(=O)OCc1ccccc1)C(=N)N | 14.6 (≈ 28.5 µM) | 16 (≈ 31.2 µM) | 0.2 | 23.3 (≈ 45.5 µM) | 32 (≈ 62.4 µM) | 46.6 (≈ 90.9 µM) | 128 (≈ 250 µM) | < 0.3 | 0.7 | 0.3 | > 128 | 17.4 (≈ 33.9 µM) | 58.8 (≈ 115 µM) | > 128 | 89.3 (≈ 174 µM) | > 128 | > 64 | 128 (≈ 250 µM) | 128 (≈ 250 µM) | 0.4 | IC50 (Acinetobacter baumannii): 85.1 µg/mL (≈ 166 µM); MIC (Acinetobacter baumannii): > 128 µg/mL; selectivity ratio [17]: 0.5; selectivity ratio [19]: 0.2; selectivity ratio [20]: 1.2; IC50 (Staphylococcus aureus [21]): 33 µg/mL (≈ 64.4 µM); MIC (Staphylococcus aureus [21]): 128 µg/mL (≈ 250 µM)
3 | CCCOC(=O)[C@H]1O[C@@H](n2ccc(N)nc2=O)C=C[C@@H]1NC(=O)C[C@@H](N)CCN(C)C(=N)N | 10.5 (≈ 22.6 µM) | 16 (≈ 34.4 µM) | 0.2 | 15.8 (≈ 34 µM) | 32 (≈ 68.9 µM) | 20.6 (≈ 44.3 µM) | 32 (≈ 68.9 µM) | 0.4 | 0.6 | 0.2 | > 256 | 10.2 (≈ 22 µM) | 60.1 (≈ 129 µM) | 128 (≈ 276 µM) | 61.6 (≈ 133 µM) | > 128 | 23.6 (≈ 50.8 µM) | 128 (≈ 276 µM) | 32 (≈ 68.9 µM) | 0.5 | Activity (Enterococcus faecalis [4]): Active; Activity (Enterococcus [6]): Active; Activity (Candida albicans [8]): inactive; Activity (Staphylococcus aureus [11]): Active; Activity (Staphylococcus aureus [14]): Active; IC50 (Acinetobacter baumannii): 42.3 µg/mL (≈ 91.1 µM); MIC (Acinetobacter baumannii): 128 µg/mL (≈ 276 µM); selectivity ratio [17]: 0.7; Activity (Staphylococcus aureus [18]): Active; selectivity ratio [19]: 0.2; selectivity ratio [20]: 1; IC50 (Staphylococcus aureus [21]): 14.5 µg/mL (≈ 31.2 µM); MIC (Staphylococcus aureus [21]): 32 µg/mL (≈ 68.9 µM)
4 | CN(CC[C@H](N)CC(=O)N[C@H]1C=C[C@H](n2ccc(N)nc2=O)O[C@@H]1C(=O)O)C(=N)N.Cl | 52.5 | 128 | 0.2 | 79.7 | 128 | > 256 | > 256 | < 0.1 | 0.2 | 0.2 | 64 | 16.1 | 74.8 | 128 | 73 | 128 | > 256 | > 256 | 16 | < 0.1 | Activity (Candida albicans [8]): Active; IC50 (Acinetobacter baumannii): 70.4 µg/mL; MIC (Acinetobacter baumannii): 128 µg/mL; selectivity ratio [17]: 0.2; selectivity ratio [19]: 0.2; selectivity ratio [20]: 0.3; IC50 (Staphylococcus aureus [21]): 77 µg/mL; MIC (Staphylococcus aureus [21]): 128 µg/mL
5 | CCCCCCOC(=O)[C@H]1O[C@@H](n2ccc(N)nc2=O)C=C[C@@H]1NC(=O)C[C@@H](N)CCN(C)C(=N)N | 11.4 (≈ 22.5 µM) | 16 (≈ 31.6 µM) | 0.2 | 43.2 (≈ 85.3 µM) | 128 (≈ 253 µM) | 18 (≈ 35.5 µM) | 32 (≈ 63.2 µM) | 0.1 | 0.4 | 0.3 | > 32 | 18.4 (≈ 36.3 µM) | 67.1 (≈ 132 µM) | 128 (≈ 253 µM) | 77.2 (≈ 152 µM) | > 128 | 140 (≈ 276 µM) | 256 (≈ 505 µM) | 16 (≈ 31.6 µM) | 1 | IC50 (Acinetobacter baumannii): 52.4 µg/mL (≈ 103 µM); MIC (Acinetobacter baumannii): 128 µg/mL (≈ 253 µM); selectivity ratio [17]: 0.7; selectivity ratio [19]: 0.3; selectivity ratio [20]: 1.6; IC50 (Staphylococcus aureus [21]): 27.1 µg/mL (≈ 53.5 µM); MIC (Staphylococcus aureus [21]): 64 µg/mL (≈ 126 µM)
